ChEMBL document CHEMBL1127337, “1-((7,7-Dimethyl-2(S)-(2(S)-amino-4-(methylsulfonyl)butyramido)bicyclo [2.2.1]-heptan-1(S)-yl)methyl)sulfonyl)-4-(2-methylphenyl)piperaz ine (L-368,899): an orally bioavailable, non-peptide oxytocin antagonist with potential utility for managing preterm labor” (J Med Chem, 1994)
pIC50: −log10 of the molar value. Calls of active or inactive are those of the source. No cut-off for these calls is given here.

Tests used:
Rattus norvegicus [1] = experiment: In vivo dose given intraduodenally (id) that reduces by 50% the contractile response of the in situ rat uterus to exogenous OT; assay type: functional
How it was run: (§1)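 Uterine contraction recorded isometrically in situ in anesthetized DES-pretreated rats; OT 1 µg/kg iv at 35-min intervals, third response set as 100%. Antagonist injected intraduodenally as a suspension in saline with 1% methocel. AD50 is the dose lowering the response to the fourth OT injection by 50% against the vehicle group.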

Vasopressin V1a receptor = Vasopressin V1a receptor (Rattus norvegicus, UniProt P30560); experiment: Displacement of [3H]AVP from binding to arginine vasopressin 1a (V1a) […] of rat liver
How it was run: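 Competition binding against [3H]AVP on liver from male rats (V1a site). IC50 is the molar concentration giving 50% radioligand displacement.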

Rattus norvegicus [2] = experiment: In vivo dose given intravenously (iv) that reduces by 50% the contractile response of the in situ rat uterus to exogenous OT; assay type: functional
How it was run: (§2)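 Anesthetized DES-pretreated rats set up for isometric recording of in situ uterine contraction; OT 1 µg/kg iv every 35 min, third response taken as 100%. Antagonist infused iv over 10 min in saline, saline with 2% DMSO, or 15% DMSO plus 15% emulphor. AD50 is the dose cutting the response to the fourth OT injection by 50% relative to vehicle-treated rats.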

Vasopressin V2 receptor = Vasopressin V2 receptor (Rattus norvegicus, UniProt Q00788); experiment: Displacement of [3H]-AVP from binding to Vasopressin receptor V2 of rat kidney
How it was run: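 [3H]AVP competition binding on kidney medulla from male rats (V2 site). IC50 is the molar concentration displacing 50% of radioligand.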

[3] = Aqueous solubilities were determined by dissolving an crystalline hemisulfate and […] salts, respectively in water and adding acetate to pH 5.0, concentrations are expressed in free base equivalents; assay type: ADME; conditions: water adjusted with acetate, read-out: S
How it was run: (§3)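 Crystalline hemisulfate or dihydrochloride salt dissolved in water, then acetate added to pH 5.0 to measure aqueous solubility.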

Oxytocin receptor [4] = biological target: T1, Oxytocin receptor (Rattus norvegicus, UniProt P70536); experiment: In vitro antagonism of OT-induced uterine contractions, against rat uterus by measuring pA2 value which refers to the negative logarithm of the molar concentration; assay type: functional, tissue-based; conditions: read-out: pA2 (converted)
T1 sequence (P70536 whole entry): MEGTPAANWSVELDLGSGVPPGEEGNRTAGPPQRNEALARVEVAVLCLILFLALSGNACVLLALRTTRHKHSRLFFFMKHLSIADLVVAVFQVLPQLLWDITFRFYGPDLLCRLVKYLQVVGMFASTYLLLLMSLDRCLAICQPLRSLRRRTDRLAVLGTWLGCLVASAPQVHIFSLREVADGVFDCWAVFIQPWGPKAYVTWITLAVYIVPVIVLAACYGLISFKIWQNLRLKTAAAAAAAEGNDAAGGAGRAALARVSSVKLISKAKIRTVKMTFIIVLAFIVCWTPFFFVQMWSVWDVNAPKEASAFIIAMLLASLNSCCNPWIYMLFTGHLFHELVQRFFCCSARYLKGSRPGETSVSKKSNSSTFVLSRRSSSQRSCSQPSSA
How it was run: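 Uteri isolated from diethylstilbestrol-pretreated rats; contractions evoked by oxytocin. pA2 = negative log of molar antagonist concentration giving a 2-fold rightward shift of the oxytocin dose-response curve (dose ratio 2), derived by Schild analysis.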

Oxytocin receptor [5] = biological target: T1, Oxytocin receptor; experiment: Displacement of [3H]OT from binding to oxytocin receptor of rat uterus
How it was run: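 Competition binding against [3H]OT on uterine tissue from pregnant rats (day 22-23 of gestation) or DES-pretreated rats. IC50 is the molar concentration giving 50% displacement of radioligand.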

Rattus norvegicus [6] = experiment: In vivo dose given intraduodenally (id) that reduces by 50% the contractile response of the in situ rat uterus to exogenous OT; ca.2; assay type: functional; how it was run: as §1
[7] = Aqueous solubilities were determined by dissolving an crystalline hemisulfate and […] salts, respectively in water and adding acetate to pH 5.0, concentrations are expressed in free base equivalents.; assay type: ADME; conditions: water adjusted with acetate, read-out: S; how it was run: as §3
Rattus norvegicus [8] = experiment: In vivo dose given intraduodenally (id) that reduces by 50% the contractile response of the in situ rat uterus to exogenous OT; ca.20; assay type: functional; how it was run: as §1
Rattus norvegicus [9] = experiment: in vivo dose given intravenously (iv) that reduces by 50% the contractile response of the in situ rat uterus to exogenous OT; assay type: functional; how it was run: as §2
Rattus norvegicus [10] = experiment: In vivo dose given intraduodenally (id) that reduces by 50% the contractile response of the in situ rat uterus to exogenous OT; NA=Inactive at 3.0 mg/Kg; assay type: functional, organism-based; how it was run: as §1
Oxytocin receptor [11] = biological target: T1, Oxytocin receptor; experiment: In vitro antagonism of OT-induced uterine contractions, against rat uterus by measuring pA2 value; assay type: functional, tissue-based; conditions: read-out: pA2 (converted)
How it was run: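 Uteri isolated from DES-pretreated rats and contracted with OT. pA2 is the negative log molar antagonist concentration giving a 2-fold rightward shift of the OT dose-response curve (dose ratio 2), derived from Schild plots.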

Rattus norvegicus [12] = experiment: In vivo dose given intraduodenally (id) that reduces by 50% the contractile response of the in situ rat uterus to exogenous OT; NA=Inactive at 1.0; assay type: functional, organism-based; how it was run: as §1
Rattus norvegicus [13] = experiment: AD50 value which refers to the dose given intravenously (iv) that reduces by 50% the contractile response of the in situ rat uterus to exogenous OT was determined for the compound in vivo; assay type: functional; how it was run: as §2

Chain of Vasopressin V2 receptor (Q00788 whole entry): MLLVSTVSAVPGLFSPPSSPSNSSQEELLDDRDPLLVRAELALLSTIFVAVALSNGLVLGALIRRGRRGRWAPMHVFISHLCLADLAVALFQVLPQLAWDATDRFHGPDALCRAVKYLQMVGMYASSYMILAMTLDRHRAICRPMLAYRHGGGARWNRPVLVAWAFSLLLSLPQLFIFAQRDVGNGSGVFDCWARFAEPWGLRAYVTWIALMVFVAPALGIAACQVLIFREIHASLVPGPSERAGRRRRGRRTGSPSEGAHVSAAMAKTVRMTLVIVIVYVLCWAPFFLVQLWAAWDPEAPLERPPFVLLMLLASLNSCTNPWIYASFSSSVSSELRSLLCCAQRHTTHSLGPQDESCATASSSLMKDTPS
Chain of Vasopressin V1a receptor (P30560 whole entry): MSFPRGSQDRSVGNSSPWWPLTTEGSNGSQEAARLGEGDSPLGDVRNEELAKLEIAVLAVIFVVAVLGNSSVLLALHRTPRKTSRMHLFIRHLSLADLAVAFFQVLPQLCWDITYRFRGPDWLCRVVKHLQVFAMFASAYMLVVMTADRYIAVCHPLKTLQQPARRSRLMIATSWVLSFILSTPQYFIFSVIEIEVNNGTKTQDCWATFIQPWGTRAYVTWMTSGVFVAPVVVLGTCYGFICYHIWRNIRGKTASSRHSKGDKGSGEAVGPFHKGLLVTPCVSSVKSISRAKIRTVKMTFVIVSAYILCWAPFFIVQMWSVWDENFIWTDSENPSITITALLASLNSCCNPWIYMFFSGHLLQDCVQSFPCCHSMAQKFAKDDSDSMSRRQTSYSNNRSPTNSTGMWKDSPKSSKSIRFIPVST

| pIC50 (Vasopressin V1a receptor) | pIC50 (Vasopressin V2 receptor) | solubility [3] | Kb (Oxytocin receptor [4]) | pIC50 (Oxytocin receptor [5]) | solubility [7] | Kb (Oxytocin receptor [11]) | SMILES | AD50 (Rattus norvegicus [1]) | AD50 (Rattus norvegicus [2]) | AD50 (Rattus norvegicus [6]) | AD50 (Rattus norvegicus [8]) | AD50 (Rattus norvegicus [9]) | AD50 (Rattus norvegicus [10]) | AD50 (Rattus norvegicus [12]) | AD50 (Rattus norvegicus [13]) |
| --- | --- | --- | --- | --- | --- | --- | --- | --- | --- | --- | --- | --- | --- | --- | --- |
| 6.43 | 6.24 | 3700 µg/mL | 1.26 nM | 8.05 | – | – | Cc1ccccc1N1CCN(S(=O)(=O)C[C@]23CCC(C[C@@H]2NC(=O)[C@@H](N)CCS(C)(=O)=O)C3(C)C)CC1 | 7 mg/kg | 0.35 mg/kg | – | – | – | – | – | – |
| 5.89 | 6.51 | 230 µg/mL | – | 7.74 | – | – | CCN(CC)[C@@H](CCS(C)(=O)=O)C(=O)N[C@H]1CC2CC[C@]1(CS(=O)(=O)N1CCN(c3ccccc3C)CC1)C2(C)C | – | – | – | – | – | – | – | – |
| 6.19 | 6.62 | – | – | 8.55 | 190 µg/mL | – | Cc1ccccc1N1CCN(S(=O)(=O)C[C@]23CCC(C[C@@H]2NC(=O)[C@H](CCS(C)(=O)=O)N(CCO)CCO)C3(C)C)CC1 | – | 0.087 mg/kg | – | – | – | inactive | – | – |
| 6.44 | 6.54 | 3100 µg/mL | – | 8.31 | – | 1 nM | Cc1ccccc1N1CCN(S(=O)(=O)C[C@]23CCC(C[C@@H]2NC(=O)[C@H](CCS(C)(=O)=O)N(C)C)C3(C)C)CC1 | 2.6 mg/kg | 0.13 mg/kg | – | – | – | – | – | – |

The next lines start with the compound.

| SMILES | pIC50 (Vasopressin V1a receptor) | pIC50 (Vasopressin V2 receptor) | solubility [3] | Kb (Oxytocin receptor [4]) | pIC50 (Oxytocin receptor [5]) | solubility [7] | Kb (Oxytocin receptor [11]) | AD50 (Rattus norvegicus [1]) | AD50 (Rattus norvegicus [2]) | AD50 (Rattus norvegicus [6]) | AD50 (Rattus norvegicus [8]) | AD50 (Rattus norvegicus [9]) | AD50 (Rattus norvegicus [10]) | AD50 (Rattus norvegicus [12]) | AD50 (Rattus norvegicus [13]) |
| --- | --- | --- | --- | --- | --- | --- | --- | --- | --- | --- | --- | --- | --- | --- | --- |
| CN[C@@H](CCS(C)(=O)=O)C(=O)N[C@H]1CC2CC[C@]1(CS(=O)(=O)N1CCN(c3ccccc3C)CC1)C2(C)C | 6.49 | 6.46 | – | – | 8.04 | – | – | – | – | – | – | – | – | – | – |
| CC1(C)C2CC[C@@]1(CS(=O)(=O)N1CCC3(CCc4ccccc43)CC1)[C@@H](NC(=O)[C@@H](N)CCC(N)=O)C2 | 5.64 | 5.29 | – | – | 7.92 | – | – | >30 mg/kg | – | 2 mg/kg | – | – | – | – | – |
| Cc1ccccc1N1CCN(S(=O)(=O)C[C@]23CCC(C[C@@H]2NC(=O)[C@H](CCS(C)(=O)=O)NC2CCOCC2)C3(C)C)CC1 | 6.17 | 6.57 | 360 µg/mL | – | 8.62 | – | – | 1.4 mg/kg | 0.045 mg/kg | – | – | – | – | – | – |
| CC1(C)C2CC[C@@]1(CS(=O)(=O)N1CCC3(CCc4ccccc43)CC1)[C@@H](NC(=O)[C@@H](N)CCS(C)(=O)=O)C2 | 6.05 | 5.62 | – | – | 7.92 | 1500 µg/mL | – | – | – | – | 20 mg/kg | 0.84 mg/kg | – | – | – |
| Cc1ccccc1N1CCN(S(=O)(=O)C[C@]23CCC(C[C@@H]2NC(=O)[C@H](CCS(C)(=O)=O)NC2CCS(=O)(=O)CC2)C3(C)C)CC1 | 6.36 | 6.80 | < 300 µg/mL | – | 8.85 | – | – | – | – | – | – | – | – | inactive | 0.031 mg/kg |
| Cc1ccccc1N1CCN(S(=O)(=O)C[C@]23CCC(C[C@@H]2NC(=O)[C@H](CCS(C)(=O)=O)NC2CCCCC2)C3(C)C)CC1 | 6.22 | 6.64 | – | – | 7.82 | – | – | – | – | – | – | – | – | – | – |
| Cc1ccccc1N1CCN(S(=O)(=O)C[C@]23CCC(C[C@@H]2NC(=O)[C@H](CCS(C)(=O)=O)NC2CCNCC2)C3(C)C)CC1 | 6.66 | 6.89 | 3000 µg/mL | – | 8.89 | – | – | – | 0.021 mg/kg | – | – | – | – | inactive | – |
